From PubChem BioAssay come the findings set out here.

The source made the active and inactive calls.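 How the source made its calls, unless noted: active means mean duplicate potentiation above the buffer control mean plus 5 SD of buffer wells; inactive means the rest.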

A short description of assay [1]: nonspecific flux increase, KCNQ1-free cells – parental CHO cells, counter-screen for KCNQ1 potentiator project (AID 493006;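 active means duplicate-averaged activation above buffer control mean plus 5 SD of those controls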). The conditions noted are these: parental CHO-K1 cells, FluxOR thallium flux, at 10 µM; stronger effect = higher value. In a few lines:
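Assay system: Untransfected host CHO-K1 cells with FluxOR thallium dye | Probe or stimulus: Potassium/thallium depolarization pulse | Schedule: Overnight 37 °C plating, 90 min RT dye, 20 min compound | Detection: Kinetic thallium-flux fluorescence | Read-out: Max-minus-min fluorescence over baseline, percent of buffer-to-R-L3 span | Benchmarks: Low control buffer, high control R-L3 activator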
(In general: Counterscreens check selectivity or assay interference.)

Assay [2] has as its target Potassium voltage-gated channel subfamily KQT member 1 (Homo sapiens) (UniProt P51787). Nature of the assay: enhancement of KCNQ1 channel thallium flux – FluxOR thallium flux, CHO cells, duplicates, confirmation (AID 493007;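 active means potentiation averaged over duplicate wells exceeding buffer-only control mean by more than 3 SD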;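 on outcome: cells depolarized by a potassium plus thallium sulfate stimulus after compound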). Conditions: KCNQ1 cell line, FluxOR thallium flux fluorescence, at 10 µM; stronger effect = higher value, % of reference activator effect, buffer zero. In a few lines:
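Material: KCNQ1-expressing CHO cell line; Incubation: FluxOR dye loading 90 min, compound exposure 20 min, room temperature; Detection: FluxOR Tl+ flux fluorescence, 10 s baseline plus 110 s recording; Read-out: percent activation between buffer and R-L3 responses; Control set: buffer-only wells as 0% and R-L3 activator as 100%; Replication: duplicate wells per compound.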

Assay [3] addresses Potassium voltage-gated channel subfamily KQT member 2 (Rattus norvegicus) (UniProt O88943). The assay can be described thus: KCNQ2 thallium flux enhancement – KCNQ2-CHO-K1 cells, selectivity assay for KCNQ1 potentiator project (AID 493009).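 Further: assay conditions were tuned for KCNQ1 rather than KCNQ2 modulators; signal is max minus min fluorescence divided by baseline after thallium stimulus.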 The conditions noted are these: FluxOR thallium flux fluorescence, at 10 µM; stronger effect = higher value, scaled: buffer 0, activator control 100.

The target of assay [4] is Potassium voltage-gated channel subfamily KQT member 1 (Homo sapiens) (UniProt P51787). Nature of the assay: KCNQ1 activators by electrophysiology – IonWorks patch clamp, KCNQ1-CHO cells, orthogonal assay for KCNQ1 potentiator project, confirmation (AID 493184;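 active means current rise at least 3 SD above the untreated control mean in each of two repeat wells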). Conditions: automated patch clamp current, at 10 µM; stronger effect = higher value. In a few lines:
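assay system = KCNQ1-expressing CHO cells | medium = external bath solution at pH 7.4 | probe or stimulus = 2,000 ms depolarization, -90 to +40 mV | compound dosing = 10 µM final, single point | measured by = automated voltage clamp, amphotericin B perforated patch | measure = percent current increase versus pre-compound level | replication = duplicates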

Assay [5] addresses Potassium voltage-gated channel subfamily E member 1 (Homo sapiens) + Potassium voltage-gated channel subfamily KQT member 1 (Homo sapiens) (UniProt P15382+P51787). The assay can be described thus: KCNQ1-E1 channel activation – thallium flux, CHO-K1 KCNQ1/E1 cells, selectivity assay for KCNQ1 potentiator project, confirmation (AID 493186;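 active means mean duplicate activation above the buffer control mean plus 5 SD of those controls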). Conditions: FluxOR thallium flux, at 10 µM; stronger effect = higher value. In a few lines: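 Test system – CHO-K1 cells with KCNQ1/E1 · Measured by – FluxOR Tl+ flux fluorescence, kinetic read · Controls – buffer low control, R-L3 high control · Times – dye 90 min, compound 20 min, room temperature · Replication – duplicate wells per compound · Doses – one test concentration · Evaluation – fluorescence rise relative to baseline, as percent of R-L3 response above buffer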

Chain of Potassium voltage-gated channel subfamily KQT member 1 (Homo sapiens) (P51787 whole entry, looked up): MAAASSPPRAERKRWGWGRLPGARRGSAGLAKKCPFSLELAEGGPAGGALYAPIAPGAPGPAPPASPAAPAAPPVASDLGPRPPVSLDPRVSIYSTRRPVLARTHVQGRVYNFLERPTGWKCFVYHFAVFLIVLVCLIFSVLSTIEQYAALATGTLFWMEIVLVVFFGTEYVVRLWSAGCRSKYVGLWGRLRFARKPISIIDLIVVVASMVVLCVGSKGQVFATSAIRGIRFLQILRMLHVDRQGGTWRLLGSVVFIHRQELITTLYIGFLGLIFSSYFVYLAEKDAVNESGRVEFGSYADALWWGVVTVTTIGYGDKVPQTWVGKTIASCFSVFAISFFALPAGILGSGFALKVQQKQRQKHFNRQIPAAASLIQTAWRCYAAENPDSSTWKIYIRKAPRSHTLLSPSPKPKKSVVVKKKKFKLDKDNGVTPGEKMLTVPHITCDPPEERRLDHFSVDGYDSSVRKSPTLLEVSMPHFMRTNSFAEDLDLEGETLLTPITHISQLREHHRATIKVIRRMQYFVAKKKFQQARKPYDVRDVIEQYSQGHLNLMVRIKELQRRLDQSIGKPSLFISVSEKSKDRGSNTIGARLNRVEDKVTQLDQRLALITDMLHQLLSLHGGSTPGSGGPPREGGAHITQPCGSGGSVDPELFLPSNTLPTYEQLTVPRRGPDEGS
Chain of Potassium voltage-gated channel subfamily KQT member 2 (Rattus norvegicus) (O88943 whole entry, looked up): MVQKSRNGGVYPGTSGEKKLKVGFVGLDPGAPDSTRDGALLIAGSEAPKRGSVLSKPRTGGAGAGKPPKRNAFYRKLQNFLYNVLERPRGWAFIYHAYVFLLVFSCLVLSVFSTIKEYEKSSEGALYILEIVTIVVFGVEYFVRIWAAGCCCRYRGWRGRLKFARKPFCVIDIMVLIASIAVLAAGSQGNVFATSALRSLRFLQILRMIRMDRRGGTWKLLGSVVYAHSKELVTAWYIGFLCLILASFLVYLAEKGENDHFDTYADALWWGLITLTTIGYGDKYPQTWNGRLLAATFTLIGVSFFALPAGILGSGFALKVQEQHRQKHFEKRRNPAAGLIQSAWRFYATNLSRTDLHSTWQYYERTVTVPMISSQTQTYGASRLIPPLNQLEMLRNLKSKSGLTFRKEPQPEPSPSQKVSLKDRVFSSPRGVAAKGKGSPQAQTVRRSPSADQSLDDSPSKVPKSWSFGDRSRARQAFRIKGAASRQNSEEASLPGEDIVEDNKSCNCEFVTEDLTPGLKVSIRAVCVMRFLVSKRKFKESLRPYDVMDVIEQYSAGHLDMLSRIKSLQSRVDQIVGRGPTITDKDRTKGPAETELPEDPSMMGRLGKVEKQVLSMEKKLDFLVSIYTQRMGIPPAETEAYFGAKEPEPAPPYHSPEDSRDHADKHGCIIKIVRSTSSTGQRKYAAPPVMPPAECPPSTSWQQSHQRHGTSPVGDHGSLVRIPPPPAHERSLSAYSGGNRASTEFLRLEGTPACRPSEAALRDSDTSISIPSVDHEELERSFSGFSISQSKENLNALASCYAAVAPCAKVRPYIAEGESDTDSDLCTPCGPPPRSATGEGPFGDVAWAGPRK
Chain of Potassium voltage-gated channel subfamily E member 1 (Homo sapiens) + Potassium voltage-gated channel subfamily KQT member 1 (Homo sapiens) (P51787 whole entry, looked up): as the sequence (P51787 whole entry, looked up) above

Take `Cn1c(=O)c2c(ncn2CC(=O)N/N=C/C(Cl)=C/c2ccccc2)n(C)c1=O`: the outcome in assay [1], in assay [2], in assay [3], in assay [4] and in assay [5] was inactive.
Take `CCSc1nnc(-c2ccncc2)n1Cc1ccccc1`: the outcome in assay [1], in assay [2], in assay [3], in assay [4] and in assay [5] was inactive.
As for `COc1ccc(-c2csc(N(CCCN(C)C)C(=O)c3ccccc3F)n2)cc1`, the result in assay [1], in assay [2], in assay [3], in assay [4] and in assay [5] was inactive.
Take `C=CCSc1nc2c(c(=O)[nH]1)C(C(C)C)C(C#N)=C(N)O2` (stereo not given): the outcome in assay [1], in assay [2], in assay [3], in assay [4] and in assay [5] was inactive.
With `CC(=O)C[C@H]1c2cc(C(F)(F)F)ccc2S(=O)(=O)N1C1CCCCC1`, the result in assay [1], in assay [3], in assay [4] and in assay [5] was inactive. The potentiation in assay [2] is 74% (active).
With `O=C(CC(c1ccccc1)c1ccccc1)Nc1ncn[nH]1`, the outcome in assay [1], in assay [2], in assay [3], in assay [4] and in assay [5] was inactive.
In the case of `Cc1ccc(C)c(Cn2c(O)c(N=NC(=S)Nc3ccccc3F)c3ccccc32)c1`, the outcome in assay [1], in assay [2], in assay [3], in assay [4] and in assay [5] was inactive.
On to `CCOC(=O)c1ccc(-n2c(CN3CCOCC3)nc3ccc([N+](=O)[O-])cc3c2=O)cc1`, for which the result in assay [1], in assay [2], in assay [3], in assay [4] and in assay [5] was inactive.
With `Cc1nn(Cc2ccc(Cl)cc2)c(C)c1NC(=O)c1cc(-c2ccco2)on1`, the outcome in assay [1], in assay [2], in assay [3], in assay [4] and in assay [5] was inactive.
As to `CS(=O)(=O)c1ccc(Cl)c(NC(=O)c2cc(S(=O)(=O)N3CCOCC3)ccc2N2CCCC2)c1`, the result in assay [1], in assay [2], in assay [3], in assay [4] and in assay [5] was inactive.
Turning to `Cc1ccc(-c2nc(=S)c3c(n2Cc2ccco2)CC(C)(C)OC3)cc1`, the outcome in assay [1], in assay [2], in assay [3], in assay [4] and in assay [5] was inactive.
As to `COc1cc(OC)cc(C(=O)N2CC(=O)Nc3ccccc32)c1`, the outcome in assay [1], in assay [2], in assay [3], in assay [4] and in assay [5] was inactive.
As to `CN(CC(=O)NCc1ccccc1Cl)CC(=O)Nc1cccc(F)c1`, the outcome in assay [1], in assay [2], in assay [3], in assay [4] and in assay [5] was inactive.
In the case of `Cc1ccc2[nH]c(=O)c(CN(CCCN(C)C)C(=S)NCCc3ccccc3)cc2c1`, the outcome in assay [1], in assay [2], in assay [3], in assay [4] and in assay [5] was inactive.
Consider `CC(C)Oc1cccc(C(=O)NC(=S)N2CCN(c3ccc(C(F)(F)F)cc3[N+](=O)[O-])CC2)c1`, for which the result in assay [1], in assay [4] and in assay [5] was inactive. Besides, the potentiation in assay [2] is 35.5% (active); in assay [3], 144% (active).
Regarding `CCOC(=O)Cc1csc(NC(=S)NC(=O)c2ccc(Cl)cc2)n1`, the result in assay [1], in assay [2], in assay [3], in assay [4] and in assay [5] was inactive.
On to `Cc1ccc(C)c(NC(=S)c2nc3ccccc3s2)c1`, for which the outcome in assay [1], in assay [4] and in assay [5] was inactive. The values for the potentiation in assay [2] and in assay [3] were 104% (active) and 143% (active), respectively.
Take `O=C(N1CCCCC1)N1CCN(C(=O)N2CCCCC2)CC1`: the outcome in assay [1], in assay [3], in assay [4] and in assay [5] was inactive. For the same compound, the potentiation in assay [2] was 19% (active).
Take `CCn1c(O)c(N=NC(=S)NCC2CCCO2)c2ccccc21` (stereo not given): the outcome in assay [1], in assay [2], in assay [3], in assay [4] and in assay [5] was inactive.
On to `N=c1sccn1CC(=O)Nc1ccc(S(=O)(=O)N2CCOCC2)cc1`, for which the result in assay [1], in assay [2], in assay [3], in assay [4] and in assay [5] was inactive.
With `CCCn1c(=O)c(C(=O)NNC(=O)c2ccc(Cl)cc2Cl)c(O)c2ccccc21`, the result in assay [1], in assay [4] and in assay [5] was inactive. Also, the potentiation was 30% (active) in assay [2] and 154% (active) in assay [3].
With `CCC1=NN2C(=N)/C(=C/c3ccc(OS(=O)(=O)c4ccccc4)c(OC)c3)C(=O)N=C2S1`, the outcome in assay [1], in assay [2], in assay [3], in assay [4] and in assay [5] was inactive.
Consider `CCn1c(CN2CCN(c3ccc(OC)cc3)CC2)nc2cc(S(=O)(=O)N(C)C)ccc21`, for which the outcome in assay [1], in assay [2], in assay [3], in assay [4] and in assay [5] was inactive.
In the case of `CN(C)c1ccnc(N(Cc2ccccc2)Cc2ccccc2)c1C#N`, the result in assay [1], in assay [2], in assay [3], in assay [4] and in assay [5] was inactive.
For `Cc1cccc(OCc2n[nH]c(=S)n2C2CCCCC2)c1`, the result in assay [1], in assay [2], in assay [3], in assay [4] and in assay [5] was inactive.
On to `Cc1cc(C)nc(N/N=C/c2cccc3ccccc23)n1`, for which the outcome in assay [1], in assay [2], in assay [3], in assay [4] and in assay [5] was inactive.
In the case of `O=C(CN(CC1CCCO1)C(=O)CNS(=O)(=O)c1ccc(Cl)cc1)NC1CCCC1` (stereo not given), the result in assay [1], in assay [2], in assay [3], in assay [4] and in assay [5] was inactive.
For `CCN1CCN(C(c2ccccn2)c2c(NC(=O)c3ccccc3)sc(C)c2C)CC1` (stereo not given), the result in assay [1], in assay [2], in assay [3], in assay [4] and in assay [5] was inactive.
As for `Cc1[nH]c(=S)c(C#N)c(C)c1Cc1ccc(Cl)cc1Cl`, the result in assay [1], in assay [2], in assay [3], in assay [4] and in assay [5] was inactive.
With `Cc1cccc(N2CCN(C(=O)Cn3sc4nc(C)cc(C)c4c3=O)CC2C)c1` (stereo not given), the result in assay [1], in assay [2], in assay [3], in assay [4] and in assay [5] was inactive.
